PubChem BioAssay AID1267 (The Scripps Research Institute Molecular Screening Center, 2008)
About 770 (64%) of roughly 1,200 compounds were called active.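 How the source made its calls: active means percent activation of the STAT3 luciferase reporter above a set limit taken from the earlier primary screen (cut at about 130% in these data); inactive means the rest.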 The set was probably picked from earlier hits. These entries were drawn from the full list.

Experiment: enhancers of IL-6 STAT3 signaling – U3A cells, luciferase, luminescence, confirmation (AID 1267);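 further: 0% = background signal of medium plus substrate and 100% = median of IL-6 with DMSO wells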
Settings: U3A STAT3-luciferase reporter, IL-6 potentiation, at 5.7 µM, hits give high values, 100 means same as IL-6 alone, U3A cells lack STAT1
How it was run: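 Replicates: triplicate / Test system: STAT1-null U3A cells carrying STAT3-luciferase reporter / Measured by: luciferase reporter luminescence / Dosing: single nominal compound dose of 5.7 µM / Benchmarks: high control IL-6 plus DMSO wells, media-only background wells / Probe or stimulus: IL-6 stimulus at 33 ng/mL final / Times: 1 h pretreatment, 6 h IL-6, 37 °C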

SMILES	potentiation (% of control)
CCSc1nnc(-c2cc3c(s2)-c2ccccc2CC3)o1	162% (active)
Cc1nc2ccccc2cc1O	146% (active)
O=C(O)CS/C(=C\c1ccc(F)cc1)c1nc2ccccc2s1	132% (inactive)
O=C1CCCN1CCCNc1ncnc2c1[nH]c1ccccc12	144% (active)
COc1ccc(Cl)cc1NC(=O)c1oc(C)nc1C	147% (active)
Cc1ccc(NC(=O)c2cc([N+](=O)[O-])ccc2Cl)c(O)c1	158% (active)
Cc1ccc(C2=NN(C)c3nc4ccccc4n3C2)cc1	151% (active)
CN1C(=O)/C(=C\c2cc(Br)cs2)c2ccccc21	190% (active)
c1ccc(-c2cn3c(n2)CCc2ccc4cccnc4c2-3)cc1	139% (active)
COc1nc(N=C(N)N)nc2c(C)cccc12	144% (active)
COc1ccccc1-c1nnc(SCC(=O)N2CC(C)CC(C)C2)o1 (stereo not given)	117% (inactive)
COc1ccc(/C=N/Nc2ncnc3sc4c(c23)CCCC4)cc1O	114% (inactive)
O=c1[nH]c(CSc2ncc(-c3ccc(F)cc3)n2Cc2ccco2)nc2ccccc12	122% (inactive)
COCCCNc1nc2c(-c3cccc(C(F)(F)F)c3)nnn2c2ccccc12	134% (active)
C/C(=N\NC(=O)CNc1cccc2ccccc12)c1ccc(Br)s1	98.2% (inactive)
COc1ccc(C2c3[nH]c4ccccc4c3CCN2CCCn2cccn2)cc1C (stereo not given)	142% (active)
O=[N+]([O-])c1ccc(N2CCN(S(=O)(=O)c3ccc4ccccc4c3)CC2)cc1NCc1ccco1	123% (inactive)
O=C(C1CCN(S(=O)(=O)Cc2ccccc2)CC1)N1CCCc2ccccc21	118% (inactive)
O=C(NCc1ccco1)c1cccn2c(=O)c3c4c(sc3nc12)CCCC4	128% (inactive)
CCNCc1cc2cc(C)ccc2[nH]c1=O	120% (inactive)
NC(=O)CSc1c[nH]c2ccccc12	165% (active)
COc1ccc(-c2c3c(=O)n(C)c(=O)n(C)c3cn2-c2cccc(OC)c2)cc1	158% (active)
CCOC(=O)N1CCN(CC(=O)Nc2cc(C)nn2-c2nc3ccccc3s2)CC1	140% (active)
Cc1ccc(Nc2nc(-c3sc(NC(=O)c4ccccc4)nc3C)cs2)cc1	122% (inactive)
Cc1ccc(S(=O)(=O)Nc2nc3ccccc3nc2N2CCc3ccccc3C2)cc1	124% (inactive)

SMILES	potentiation (% of control)
OC(COc1ccc2ccccc2c1)CN1CCOCC1 (stereo not given)	157% (active)
CCn1c(SCC(=O)N/N=C/C=C/c2ccccc2[N+](=O)[O-])nnc1-c1ccccc1	137% (active)
COc1cccc(/C=C(/CC(=O)Nc2ccc(N3CCOCC3)cc2)c2nc3ccccc3s2)c1	146% (active)
CN1CCN(c2ccc([N+](=O)[O-])c(Sc3nc4ccccc4[nH]3)c2)CC1	107% (inactive)
CSCCC(NC(=O)c1ccco1)C(=O)OCC(=O)Nc1ncc(Cl)c(C)c1Cl (stereo not given)	124% (inactive)
O=C(O)CSCc1nc2ccccc2s1	154% (active)
Cc1cccc(C(=O)N2CCc3c([nH]c4ccccc34)C2CC(C)C)n1 (stereo not given)	159% (active)
C=CCn1c(-c2ccccc2OCC)n[nH]c1=S	178% (active)
C=CCCC(=O)Nc1nc(C)c(-c2csc(Nc3ccc(Cl)cc3)n2)s1	135% (active)
Cc1cccc(N(CC(=O)N=Nc2c(O)[nH]c3ccccc23)S(C)(=O)=O)c1C	129% (inactive)
COc1ccc([N+](=O)[O-])cc1C1NN=C(c2cccc3ccccc23)S1 (stereo not given)	138% (active)
Oc1cccc(C2c3[nH]c4ccccc4c3CCN2Cc2cnn(-c3ccccc3)c2)c1 (stereo not given)	137% (active)
Cc1csc2ncc(C(=O)N(Cc3ccccc3)c3ccccn3)c(=O)n12	111% (inactive)
CCOc1ccc(C2c3[nH]c4ccccc4c3CCN2Cc2cn(CC)nc2C)cc1 (stereo not given)	143% (active)
CCOC(=O)c1c(-c2cccc(C)c2)csc1NC(=O)c1c(-c2ccccc2)noc1C	122% (inactive)
CCOC(=O)C1CCN(c2ncnc3c2oc2ccc(Br)cc23)CC1	138% (active)
CSc1nc(N(C)NC(=O)c2cccc(C)c2)c2ccccc2n1	112% (inactive)
COC(=O)c1[nH]c2cccc(C)c2c1NC(=O)CN1CCCc2ccccc21	128% (inactive)
Cn1cccc1C(=O)Nc1nccs1	132% (inactive)
COc1cc(OC)cc(C(=O)N[C@H](C(=O)Nc2nc3ccccc3[nH]2)C(C)C)c1	108% (inactive)
CSc1nc2sc3c(c2c(=O)[nH]1)CCc1ccccc1-3	142% (active)
C/C(=N\c1nc2ccccc2n1C)c1cc(Cl)ccc1O	118% (inactive)
Fc1ccc2nc(-c3ccccc3)nc(SCc3nnc(-c4ccccc4)o3)c2c1	132% (inactive)
Cc1ccc(N=Nc2c(C)[nH]n(-c3ccccc3)c2=O)cc1	147% (active)
CCCCC(=O)Nc1nc(C)c(-c2csc(Nc3ccc(Cl)cc3)n2)s1	133% (inactive)

SMILES	potentiation (% of control)
COc1cc(NS(=O)(=O)c2ccc(N/C=C(\C=O)c3nc4cc(Cl)ccc4o3)cc2)nc(OC)n1	144% (active)
CC(=O)Nc1ccc(NC(=O)COc2ccccc2C(=O)Nc2cccc(Cl)c2Cl)cc1	143% (active)
N#Cc1c(C(F)(F)F)cc(-c2ccc(Cl)cc2)nc1SCC(=O)O	159% (active)
CC(C)CNC(=O)COC(=O)/C=C/c1ccccc1[N+](=O)[O-]	126% (inactive)
COC(=O)c1[nH]c2ccccc2c1NS(=O)(=O)c1ccc(OC)cc1OC	116% (inactive)
Cc1ccc(-c2cc(C(=O)Nc3nn[nH]n3)c3ccccc3n2)c(C)c1	121% (inactive)
COc1ccccc1C1C2=C(COC2=O)Nc2cc3c(cc21)OCO3 (stereo not given)	124% (inactive)
N#Cc1ccccc1NC(=O)COc1c(Br)cc(Br)c2cccnc12	162% (active)
Cc1cccc(C(=O)Nc2nnc(Cc3c[nH]c4ccccc34)s2)c1	150% (active)
COC(=O)c1[nH]c2ccccc2c1NC(=O)CN1CCCc2ccccc21	153% (active)
O=C(Nc1cc(C(F)(F)F)ccc1Cl)c1cc(C2CC2)on1	145% (active)
Cc1ccc(/C=N/NC(=O)COc2ccccc2-c2ccccc2)cc1	135% (active)
COc1ccc(C)cc1NC(=O)c1[nH]c(C)c(C(C)=O)c1C	144% (active)
CCOC(=O)CN(C)Cc1c[nH]c2ccccc12	157% (active)
CCCS(=O)(=O)Nc1c(C(=O)O)[nH]c2ccccc12	170% (active)
COc1ccccc1-c1nnc(NC(=O)c2ccc3ncsc3c2)o1	147% (active)
Cn1nc(-c2ccc(Cl)cc2)c2cc(C(=O)NCc3ccco3)sc21	153% (active)
Cc1nc(N=C(N)N)nc2c(C)cccc12	172% (active)
Oc1c(C=Nc2cccc3nsnc23)ccc2ccccc12	129% (inactive)
Oc1cccc2ccc(/C=C/c3ccc(Br)s3)nc12	169% (active)
O=C(Cc1c[nH]c2ccccc12)OCCOC(=O)Cc1c[nH]c2ccccc12	121% (inactive)
COc1ccc(NC(=O)ON=C2c3ccccc3-c3ccccc32)cc1	121% (inactive)
Cc1ccc(OCc2nnc(SC3CCc4ccccc4C3=O)n2C)cc1 (stereo not given)	151% (active)
COc1ccccc1N1CCN(C(=O)c2cc3c(-c4ccc(Cl)cc4)nn(C)c3s2)CC1	125% (inactive)
COc1cccc(NC(=S)C(C#N)=C2N(C)c3ccccc3N2C)c1	122% (inactive)
